This note sets out measurements from ChEMBL document CHEMBL1138485, “Discovery of inducible nitric oxide synthase (iNOS) inhibitor development candidate KD7332, part 1: Identification of a novel, potent, and selective series of quinolinone iNOS dimerization inhibitors that are orally active in rodent pain models” (J Med Chem, 2009).

SMILES strings stand for the structures.

The target in data set [1] is T1, Nitric oxide synthase, inducible (Mus musculus, UniProt P29477).
T1 sequence (P29477 whole entry): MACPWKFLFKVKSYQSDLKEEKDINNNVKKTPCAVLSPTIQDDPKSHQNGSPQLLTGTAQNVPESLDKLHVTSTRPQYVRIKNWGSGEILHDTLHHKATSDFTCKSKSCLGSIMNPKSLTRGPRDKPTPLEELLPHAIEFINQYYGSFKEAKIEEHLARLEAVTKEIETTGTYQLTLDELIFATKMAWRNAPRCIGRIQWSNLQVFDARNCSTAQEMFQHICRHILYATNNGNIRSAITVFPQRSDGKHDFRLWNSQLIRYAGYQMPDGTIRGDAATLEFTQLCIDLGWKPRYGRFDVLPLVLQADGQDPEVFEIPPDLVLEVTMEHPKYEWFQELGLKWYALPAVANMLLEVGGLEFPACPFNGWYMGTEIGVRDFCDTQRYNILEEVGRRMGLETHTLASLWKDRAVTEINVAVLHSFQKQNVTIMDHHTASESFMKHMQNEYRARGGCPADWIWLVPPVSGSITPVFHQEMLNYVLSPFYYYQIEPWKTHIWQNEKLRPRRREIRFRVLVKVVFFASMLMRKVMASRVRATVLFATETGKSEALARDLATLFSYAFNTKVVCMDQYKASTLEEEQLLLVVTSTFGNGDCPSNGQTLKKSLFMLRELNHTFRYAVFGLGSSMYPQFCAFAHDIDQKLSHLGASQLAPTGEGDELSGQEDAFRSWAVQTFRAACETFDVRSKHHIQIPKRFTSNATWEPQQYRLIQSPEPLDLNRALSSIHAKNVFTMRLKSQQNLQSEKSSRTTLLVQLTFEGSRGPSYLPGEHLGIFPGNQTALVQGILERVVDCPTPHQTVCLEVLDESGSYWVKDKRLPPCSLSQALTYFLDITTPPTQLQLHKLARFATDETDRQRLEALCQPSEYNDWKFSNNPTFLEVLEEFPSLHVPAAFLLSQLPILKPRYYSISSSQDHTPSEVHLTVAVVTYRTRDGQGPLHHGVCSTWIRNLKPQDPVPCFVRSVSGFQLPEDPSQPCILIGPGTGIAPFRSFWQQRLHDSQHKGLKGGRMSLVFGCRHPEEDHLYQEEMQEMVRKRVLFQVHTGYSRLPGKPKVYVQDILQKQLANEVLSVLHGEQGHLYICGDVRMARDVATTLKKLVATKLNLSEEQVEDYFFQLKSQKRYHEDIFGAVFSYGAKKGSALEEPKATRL
As to the kind of experiment: Inhibition of mouse iNOS expressed in HEK293 cells assessed as NO production in by transient transfection assay. The format is cell-based. The method, boiled down:
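HEK293 cells grown to ~70% confluence in DMEM/10% FBS with pen/strep. Cells transiently transfected with 10 µg human or murine iNOS plasmid (Fugene 6), 4 h at 37 °C, 10% CO2. Trypsinized, plated at 5 × 10⁵ cells/mL and dosed at once; 1400W 100 µM final as positive control. After 18 h, NO read as DAN fluorescence (10 µg/mL, 20 min RT, then NaOH). EC50 from 3 runs, 10-point curves, n = 8/point.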

Data set [2] has as its system Mus musculus. The experiment in a line: Reduction of plasma nitrate level in LPS-challenged po dosed BALB/c mouse. The format is functional. The method, boiled down: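 Male Balb/c mice were dosed by oral gavage (90% PEG/5% Tween 80/5% PVP + 90% CMC (0.5% w/v)) at t = 0 h, 30 mg/kg for single-dose lines. LPS 10 mg/kg ip in 0.9% NaCl followed immediately. At 6 h, EDTA plasma was taken for nitrate and drug levels. Nitrate reduction is relative to vehicle; ED50 came from full oral dose-response.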

Another data set addresses Cytochrome P450 2C9 (Homo sapiens, UniProt P11712). The experiment in a line: Inhibition of CYP2C9. The format is ADME.
Another data set addresses CYP2D6 (Homo sapiens, UniProt P10635). The experiment in a line: Inhibition of CYP2D6 at 100 uM. The format is ADME.
Data set [3] in a line: Cmax in mouse at 10 mg/kg, po. The format is ADME, organism-based. The arrangement: dose 10 mg/kg, route oral. As to conditions: in vivo.
Data set [4] is described as follows: Tmax in mouse at 10 mg/kg, po. As to conditions: in vivo. The format is ADME, organism-based. Details: dose 10 mg/kg, route oral.
The nature of data set [5]: Half life in mouse at 10 mg/kg, po. Details: dose 10 mg/kg, route oral. The format is ADME, organism-based. As to conditions: in vivo.
The nature of data set [6]: AUC in mouse at 10 mg/kg, po. The format is ADME, organism-based. Details: dose 10 mg/kg, route oral. As to conditions: plasma.
Data set [7] in a line: Plasma clearance in mouse at 10 mg/kg, po. The format is ADME, organism-based. Details: dose 10 mg/kg, route oral.
Another data set addresses T2, CYP1A2 (Homo sapiens, UniProt P05177).
T2 sequence (P05177 whole entry): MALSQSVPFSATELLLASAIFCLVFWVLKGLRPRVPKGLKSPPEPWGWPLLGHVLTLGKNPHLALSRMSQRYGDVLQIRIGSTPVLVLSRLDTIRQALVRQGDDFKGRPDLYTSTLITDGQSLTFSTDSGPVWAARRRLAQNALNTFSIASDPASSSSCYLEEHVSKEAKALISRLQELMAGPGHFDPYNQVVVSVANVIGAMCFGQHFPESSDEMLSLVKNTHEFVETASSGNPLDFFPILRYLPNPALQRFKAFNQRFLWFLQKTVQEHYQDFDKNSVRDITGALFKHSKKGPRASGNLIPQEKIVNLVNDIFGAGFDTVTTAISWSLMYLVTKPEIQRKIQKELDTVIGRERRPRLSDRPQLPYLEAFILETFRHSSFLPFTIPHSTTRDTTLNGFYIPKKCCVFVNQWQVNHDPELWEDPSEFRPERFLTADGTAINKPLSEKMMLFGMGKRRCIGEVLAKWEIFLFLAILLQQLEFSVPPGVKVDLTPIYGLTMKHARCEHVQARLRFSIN
As to the kind of experiment: Inhibition of CYP1A2 at 100 uM. The format is ADME.

Data set [8] relates to Mus musculus. As to the kind of experiment: Antinociceptive activity against formalin-induced phase 2 pain in mouse paw assessed as pain behavior at 100 mg/kg, po pretreated 30 mins before formalin challenge relative to control. The format is functional. The method, boiled down:
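Mice were dosed 100 mg/kg po (PEG/Tween 80/PVP + CMC vehicle) 30 min before 20 µL formalin into the left hind paw. Phase II pain-behavior duration was timed 25–45 min post-injection by a single observer. Results are mean ± SE, n = 5–6 mice, compared to vehicle by one-way ANOVA with post hoc tests.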

The test system of data set [9] is Mus musculus. The experiment in a line: Antinociceptive activity against acetone-induced chronic constriction injury in mouse paw assessed as duration of pain behavior at 100 mg/kg, po pretreated 30 mins before formalin challenge relative to control. The format is functional. As to conditions: in the assay text read “acetone testing” for “formalin challenge”. Put shortly:
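Mice underwent chronic constriction injury surgery (Bennett and Xie) and recovered 1–2 weeks. After 100 mg/kg po dosing 30 min before testing and 1 h acclimation on a wire mesh platform, 100 µL acetone was applied to the injured plantar hindpaw. Flinching, licking and biting were recorded for 1 min, with reduction relative to vehicle.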

Data set [10] deals with Mus musculus. As to the kind of experiment: Volume of distribution in mouse at 10 mg/kg, po. The format is ADME, organism-based. The arrangement: dose 10 mg/kg, route oral. As to conditions: in vivo.
Data set [11] concerns the target Voltage-gated inwardly rectifying potassium channel KCNH2 (Homo sapiens, UniProt Q12809). As to the kind of experiment: Activity at human ERG by patch clamp assay. On the technique in general: In patch-clamp work, channel activity is measured electrically.

CYP2D6, sequence (P10635 whole entry): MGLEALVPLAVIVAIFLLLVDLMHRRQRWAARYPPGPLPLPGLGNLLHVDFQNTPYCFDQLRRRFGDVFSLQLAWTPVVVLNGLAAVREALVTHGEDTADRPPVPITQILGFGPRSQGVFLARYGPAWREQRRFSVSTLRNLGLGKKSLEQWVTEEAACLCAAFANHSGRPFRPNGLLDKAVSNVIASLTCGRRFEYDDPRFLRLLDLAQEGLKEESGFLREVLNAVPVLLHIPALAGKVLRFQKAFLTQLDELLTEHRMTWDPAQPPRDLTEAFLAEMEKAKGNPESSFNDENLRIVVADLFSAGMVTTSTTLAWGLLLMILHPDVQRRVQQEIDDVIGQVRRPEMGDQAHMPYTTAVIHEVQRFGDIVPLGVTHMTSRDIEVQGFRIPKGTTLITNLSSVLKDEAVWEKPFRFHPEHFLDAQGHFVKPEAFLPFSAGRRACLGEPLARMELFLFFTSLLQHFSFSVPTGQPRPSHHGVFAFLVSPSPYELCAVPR
Cytochrome P450 2C9, sequence (P11712 whole entry): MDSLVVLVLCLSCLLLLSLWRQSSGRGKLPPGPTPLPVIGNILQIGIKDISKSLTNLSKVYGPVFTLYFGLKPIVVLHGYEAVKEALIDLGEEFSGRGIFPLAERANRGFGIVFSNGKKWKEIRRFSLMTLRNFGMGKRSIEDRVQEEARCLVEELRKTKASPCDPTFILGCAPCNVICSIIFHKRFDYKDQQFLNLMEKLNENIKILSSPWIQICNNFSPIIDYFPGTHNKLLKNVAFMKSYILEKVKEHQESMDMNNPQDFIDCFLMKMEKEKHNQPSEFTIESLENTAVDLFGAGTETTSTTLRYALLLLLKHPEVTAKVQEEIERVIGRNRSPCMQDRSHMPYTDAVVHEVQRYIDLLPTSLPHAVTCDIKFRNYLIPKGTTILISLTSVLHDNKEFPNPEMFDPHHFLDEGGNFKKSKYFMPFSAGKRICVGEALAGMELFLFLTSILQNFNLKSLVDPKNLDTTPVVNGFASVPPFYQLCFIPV
Voltage-gated inwardly rectifying potassium channel KCNH2, sequence (Q12809 whole entry): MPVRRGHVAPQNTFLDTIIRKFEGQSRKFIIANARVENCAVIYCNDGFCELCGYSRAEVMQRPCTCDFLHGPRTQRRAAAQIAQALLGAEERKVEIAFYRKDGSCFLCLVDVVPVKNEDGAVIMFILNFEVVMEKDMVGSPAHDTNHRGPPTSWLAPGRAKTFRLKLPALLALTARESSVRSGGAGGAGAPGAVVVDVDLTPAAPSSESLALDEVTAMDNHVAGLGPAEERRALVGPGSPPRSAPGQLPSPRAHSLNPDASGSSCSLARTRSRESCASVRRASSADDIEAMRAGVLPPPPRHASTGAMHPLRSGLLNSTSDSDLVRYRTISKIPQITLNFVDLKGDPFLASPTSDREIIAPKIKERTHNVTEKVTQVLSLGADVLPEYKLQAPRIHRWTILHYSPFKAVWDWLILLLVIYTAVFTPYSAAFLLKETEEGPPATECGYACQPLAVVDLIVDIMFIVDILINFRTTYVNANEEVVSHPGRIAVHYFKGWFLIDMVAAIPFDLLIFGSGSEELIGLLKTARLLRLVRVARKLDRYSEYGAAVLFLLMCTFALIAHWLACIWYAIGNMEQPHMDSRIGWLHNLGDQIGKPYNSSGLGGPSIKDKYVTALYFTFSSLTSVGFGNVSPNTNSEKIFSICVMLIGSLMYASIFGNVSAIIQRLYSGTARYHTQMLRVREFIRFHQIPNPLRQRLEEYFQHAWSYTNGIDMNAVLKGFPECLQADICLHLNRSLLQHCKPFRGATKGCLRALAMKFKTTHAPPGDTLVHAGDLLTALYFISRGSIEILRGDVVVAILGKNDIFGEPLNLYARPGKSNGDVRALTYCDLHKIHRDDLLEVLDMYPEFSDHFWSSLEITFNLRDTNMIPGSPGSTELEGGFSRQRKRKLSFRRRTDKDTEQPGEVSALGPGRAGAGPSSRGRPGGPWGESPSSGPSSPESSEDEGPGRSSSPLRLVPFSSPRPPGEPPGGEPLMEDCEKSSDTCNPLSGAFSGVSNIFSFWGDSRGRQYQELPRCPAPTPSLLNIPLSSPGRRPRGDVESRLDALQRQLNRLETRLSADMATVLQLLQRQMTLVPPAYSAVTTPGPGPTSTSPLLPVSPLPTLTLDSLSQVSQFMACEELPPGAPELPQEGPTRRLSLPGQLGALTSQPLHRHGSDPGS

On to `Cc1ncsc1C(=O)N(Cc1cc(=O)[nH]c2c(F)c(F)ccc12)c1cccc(Cl)c1`, for which the results for the concentration giving a half-maximal response (EC50) (in data set [1]; at Cytochrome P450 2C9) were 32 nM and 22 µM, respectively. The ED50 (usually the dose at which the effect has come halfway, by size or by number of responders) in the data set with Mus musculus [2] amounted to 13 mg/kg. Further, at CYP2D6, the inhibition (in general, the change of the read-out against control, counted positive when it falls) at 100 µM is less than 50%.

For the molecule `Cc1ncsc1C(=O)N(Cc1cc(=O)[nH]c2c(F)cccc12)c1cccc(Cl)c1`, the EC50 (as a rule, the concentration that produces a half-maximal response) came to 120 nM in data set [1] and 33 µM on Cytochrome P450 2C9. The ED50 with Mus musculus [2] was determined as 10 mg/kg. In addition, the maximum concentration (Cmax) (usually the highest concentration seen after dosing) in data set [3] was determined as 1400 nM. Besides, the Tmax (commonly the time from dosing to the highest level) in [4] came to 30 min. The half-life (usually the time in which the quantity being followed falls by half) in data set [5] was 54 min. In addition, in [6], the AUC – broadly, concentration integrated over time – was found to be 450 ng·h/mL. Further, the CL/F (usually the apparent clearance, not corrected for the fraction that reaches the circulation) in [7] is greater than 100 mL/min/kg. Also, the inhibition at 100 µM against CYP1A2 and against CYP2D6 was less than 50% throughout. The Activity in the data set on Mus musculus [8] is 40%; in the data set with Mus musculus [9], 45%. In addition, in the data set on Mus musculus [10], the Vdss turned out to be 1.6 L/kg.

Consider `CC1=C(C(=O)N(Cc2cc(=O)[nH]c3c(F)c(F)ccc23)c2cccc(Cl)c2)CNCC1`, for which, in data set [1], the EC50 amounted to 57 nM. In the data set on Mus musculus [2], this molecule had a 50% effective dose (ED50) of 16 mg/kg. The inhibition at 100 µM against CYP1A2 and at CYP2D6 was less than 50% throughout.

Take `Cc1ncsc1C(=O)N(Cc1c[n+]([O-])cc2c(F)c(F)ccc12)c1cccc(Cl)c1`: the EC50 is 74 nM in data set [1] and 55 µM at Cytochrome P450 2C9. Further, the inhibition at 100 µM against CYP1A2 and against CYP2D6 was less than 50% throughout.

On to `CC(C)C(=O)N(Cc1cc(=O)[nH]c2c(F)cccc12)c1cccc(Cl)c1`, for which the EC50 in [1] came out at 2700 nM. For the same molecule, the inhibition at 100 µM at CYP1A2 and against CYP2D6 was less than 50% throughout.

`Cn1cncc1C(=O)N(Cc1cc(=O)[nH]c2c(F)c(F)ccc12)c1cccc(Cl)c1`: the results for the half-maximal effective concentration (EC50) (in [1]; on Cytochrome P450 2C9; in data set [11]) were 14 nM, 25 µM and 8 µM, respectively. Moreover, the 50% effect level with Mus musculus [2] (ED50) was put at a dose of 5 mg/kg. The peak level in data set [3] (Cmax) was 2200 nM. Also, the Tmax in data set [4] worked out at 15 min. This molecule also had a half-life in [5] of 66 min. The molecule also registered an AUC in data set [6] of 520 ng·h/mL. For the same molecule, the CL/F in [7] was greater than 100 mL/min/kg. The Activity with Mus musculus [8] is reported as 65%. The molecule further gave a Vdss in the data set on Mus musculus [10] of 1.1 L/kg.
